Test results published in ChEMBL document CHEMBL1136807, “CC-1065 analogues bearing different DNA-binding subunits: synthesis, antitumor activity, and preliminary toxicity study” (J Med Chem, 2003).
pIC50: −log10 of the molar value.

What was measured:
Mus musculus [1] = experiment: Increase in life span of mice bearing L1210 leukemia after administration of 42 […] compound; assay type: functional
Outline: (§1)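 In vivo antitumor test in mice bearing L1210 leukemia, read out as increase in life span (ILS). Body weight was monitored. The optimal dose was defined as the dose giving the best antitumor efficacy with body weight loss ≤15%.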

Mus musculus [2] = experiment: Number of mice bearing L1210 leukemia that survived after 30 days, after administration of 70 […] compound; assay type: functional; outline: as §1
Mus musculus [3] = experiment: Weight change in mice bearing L1210 leukemia after administration of 42 […] compound; assay type: functional
Mus musculus [4] = experiment: Increase in life span of mice bearing L1210 leukemia after administration of 70 mg/kg compound; assay type: functional; outline: as §1
Mus musculus [5] = experiment: Number of mice bearing L1210 leukemia that survived after 30 days, after administration of 25 […] compound; assay type: functional; outline: as §1
Mus musculus [6] = experiment: Days until first mouse died treated with 100 […] compound; assay type: functional
Outline: (§2)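 Delayed-toxicity study in non-tumor-bearing BDF1 mice: single ip dose given on day 0, then animals observed for up to 180 days. Recorded the day the first mouse died and the number of mice alive on day 180, with 6–8 mice per group.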

Mus musculus [7] = experiment: Increase in life span of mice bearing L1210 leukemia after administration of 25 […] compound; assay type: functional; outline: as §1
L1210 = experiment: Compound was tested in vitro against L1210 leukemia cells; assay type: functional, cell-based; settings: Mus musculus
Outline: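 L1210 murine leukemia cells exposed to drug for 48 h; IC50 reported in nM.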

Mus musculus [8] = experiment: Number of mice bearing L1210 leukemia that survived after 30 days, after administration of 42 µg/kg compound
Mus musculus [9] = experiment: Weight change in mice bearing L1210 leukemia after administration of 25 […] compound; assay type: functional
Mus musculus [10] = experiment: Weight change in mice bearing L1210 leukemia after administration of 70 […] compound; assay type: functional
Mus musculus [11] = experiment: Number of mice surviving on day 180 treated with 100 […] compound; 2/8; assay type: functional, organism-based; outline: as §2
Mus musculus [12] = experiment: Number of mice bearing L1210 leukemia that survived after 30 days, after administration of 1000 […] compound; assay type: functional; outline: as §1
Mus musculus [13] = experiment: Weight change in mice bearing L1210 leukemia after administration of 500 […] compound; assay type: functional
Mus musculus [14] = experiment: Days until first mouse died treated with 1000 […] compound; assay type: functional; outline: as §2
Mus musculus [15] = experiment: Number of mice bearing L1210 leukemia that survived after 30 days, after administration of 500 µg/kg compound
Mus musculus [16] = experiment: Days until first mouse died treated with 2000 […] compound; assay type: functional; outline: as §2
Mus musculus [17] = experiment: Increase in life span of mice bearing L1210 leukemia after administration of 500 […] compound; assay type: functional; outline: as §1
Mus musculus [18] = experiment: Weight change in mice bearing L1210 leukemia after administration of 1000 […] compound; assay type: functional
Mus musculus [19] = experiment: Number of mice bearing L1210 leukemia that survived after 30 days, after administration of 250 […] compound; assay type: functional; outline: as §1
Mus musculus [20] = experiment: Increase in life span of mice bearing L1210 leukemia after administration of 250 […] compound; assay type: functional; outline: as §1
Mus musculus [21] = experiment: Number of mice surviving on day 180 treated with 2000 […] compound; 0/6; assay type: functional, organism-based
Mus musculus [22] = experiment: Increase in life span of mice bearing L1210 leukemia after administration of 1000 […] compound; assay type: functional; outline: as §1
Mus musculus [23] = experiment: Weight change in mice bearing L1210 leukemia after administration of 250 […] compound; assay type: functional
Mus musculus [24] = experiment: Increase in life span of mice bearing L1210 leukemia after administration of 30 […] compound; assay type: functional; outline: as §1
Mus musculus [25] = experiment: Number of mice surviving on day 180 treated with 100 […] compound; 7/7; assay type: functional, organism-based
Mus musculus [26] = experiment: Weight change in mice bearing L1210 leukemia after administration of 45 […] compound; assay type: functional
Mus musculus [27] = experiment: Number of mice bearing L1210 leukemia that survived after 30 days, after administration of 45 µg/kg compound
Mus musculus [28] = experiment: Increase in life span of mice bearing L1210 leukemia after administration of 67 […] compound; assay type: functional; outline: as §1
Mus musculus [29] = experiment: Number of mice bearing L1210 leukemia that survived after 30 days, after administration of 67 […] compound; assay type: functional; outline: as §1
Mus musculus [30] = experiment: Number of mice bearing L1210 leukemia that survived after 30 days, after administration of 30 ug/kg compound
Mus musculus [31] = experiment: Days until first mouse died treated with 100 […] compound; no death; assay type: functional, organism-based
Mus musculus [32] = experiment: Increase in life span of mice bearing L1210 leukemia after administration of 45 […] compound; assay type: functional; outline: as §1
Mus musculus [33] = experiment: Weight change in mice bearing L1210 leukemia after administration of 30 […] compound; assay type: functional
Mus musculus [34] = experiment: Weight change in mice bearing L1210 leukemia after administration of 67 […] compound; assay type: functional
Mus musculus [35] = experiment: Number of mice bearing L1210 leukemia that survived after 30 days, after administration of 620 […] compound; assay type: functional; outline: as §1
Mus musculus [36] = experiment: Number of mice surviving on day 180 treated with 100 […] compound; 8/8; assay type: functional, organism-based
Mus musculus [37] = experiment: Weight change in mice bearing L1210 leukemia after administration of 620 […] compound; assay type: functional
Mus musculus [38] = experiment: Increase in life span of mice bearing L1210 leukemia after administration of 298 […] compound; assay type: functional; outline: as §1
Mus musculus [39] = experiment: Weight change in mice bearing L1210 leukemia after administration of 498 […] compound; assay type: functional
Mus musculus [40] = experiment: Number of mice bearing L1210 leukemia that survived after 30 days, after administration of 298 […] compound; assay type: functional; outline: as §1
Mus musculus [41] = experiment: Number of mice bearing L1210 leukemia that survived after 30 days, after administration of 498 µg/kg compound
Mus musculus [42] = experiment: Increase in life span of mice bearing L1210 leukemia after administration of 498 […] compound; assay type: functional; outline: as §1
Mus musculus [43] = experiment: Weight change in mice bearing L1210 leukemia after administration of 298 […] compound; assay type: functional
Mus musculus [44] = experiment: Increase in life span of mice bearing L1210 leukemia after administration of 620 […] compound; assay type: functional; outline: as §1

CC(=O)Nc1ccc2[nH]c(C(=O)Nc3ccc4[nH]c(C(=O)N5C[C@@H](CCl)c6c5cc(O)c5ccccc65)cc4c3)cc2c1
ILS at 42 mg/kg (Mus musculus [1]): 133%
Survivors (Mus musculus [2]): 0
Weight change (Mus musculus [3]): 5%
ILS (Mus musculus [4]): 80%
Survivors (Mus musculus [5]): 1
Days (Mus musculus [6]): 49
ILS at 25 mg/kg (Mus musculus [7]): 173%
pIC50 (L1210): 8.92
Survivors (Mus musculus [8]): 0
Weight change (Mus musculus [9]): 7%
Weight change (Mus musculus [10]): -6%
No. of mice (Mus musculus [11]): Mice surviving 2/8

COc1cccc2c1C(=O)c1c(O)c3c(c(O)c1C2=O)C[C@@](O)(C(=O)CO)C[C@@H]3O[C@H]1C[C@H](N)[C@H](O)[C@H](C)O1 [DOXORUBICIN]
pIC50 (L1210): 6.75

CC(=O)Nc1ccc2oc(C(=O)Nc3ccc4[nH]c(C(=O)N5CC(CCl)c6c5cc(O)c5ccccc65)cc4c3)cc2c1 (racemic)
pIC50 (L1210): 8.92

CC(=O)Nc1cc(C(=O)Nc2cc(C(=O)N3CC(CCl)c4c3cc(O)c3ccccc43)n(C)c2)n(C)c1 (racemic)
Survivors (Mus musculus [12]): 0
Weight change (Mus musculus [13]): 5%
Days (Mus musculus [14]): 60
Survivors (Mus musculus [15]): 0
pIC50 (L1210): 7.36
Days until first death (Mus musculus [16]): 29 days
ILS at 500 mg/kg (Mus musculus [17]): 31%
Weight change (Mus musculus [18]): -6%
Survivors (Mus musculus [19]): 0
ILS at 250 mg/kg (Mus musculus [20]): 31%
No. of mice (Mus musculus [21]): Mice surviving 0/6
ILS at 1000 mg/kg (Mus musculus [22]): 77%
Weight change (Mus musculus [23]): 7%

O=C(Nc1ccc2[nH]c(C(=O)N3CC(CCl)c4c3cc(O)c3ccccc43)cc2c1)c1cc2cc(F)ccc2o1 (racemic)
ILS at 30 mg/kg (Mus musculus [24]): 67%
No. of mice (Mus musculus [25]): Mice surviving 7/7
Weight change (Mus musculus [26]): 5%
Survivors (Mus musculus [27]): 0
ILS at 67 mg/kg (Mus musculus [28]): 147%
pIC50 (L1210): 9.07
Survivors (Mus musculus [29]): 0
Survivors (Mus musculus [30]): 0
Days (Mus musculus [31]): No death
ILS at 45 mg/kg (Mus musculus [32]): 107%
Weight change (Mus musculus [33]): 5%
Weight change (Mus musculus [34]): 0%

O=C(Nc1ccc2[nH]c(/C=C/C(=O)N3CC(CCl)c4c3cc(O)c3ccccc43)cc2c1)c1cc2ccccc2[nH]1 (racemic)
Survivors (Mus musculus [35]): 0
No. of mice (Mus musculus [36]): Mice surviving 8/8
Weight change (Mus musculus [37]): -13%
ILS at 298 mg/kg (Mus musculus [38]): 157%
pIC50 (L1210): 9.00
Weight change (Mus musculus [39]): 0%
Survivors (Mus musculus [40]): 0
Days (Mus musculus [31]): No death
Survivors (Mus musculus [41]): 1
ILS at 498 mg/kg (Mus musculus [42]): 231%
Weight change (Mus musculus [43]): 0%
ILS at 620 mg/kg (Mus musculus [44]): 147%
